Source: ChEMBL document CHEMBL5705890, “Antitumor activity of an allosteric inhibitor of centromere-associated protein-E” (Proc Natl Acad Sci U S A, 2010)
pKi: −log10 of the molar value.

What was measured:
A498 [1] = experiment: Anticancer activity against human A498 cells assessed as cell growth inhibition measured after 72 hrs by DAPI staining based analysis; format: functional
Procedure, shortened: (§1)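 Cells were seeded and, after 24 h, DNA content was read as T0. Cells were then exposed to varying drug concentrations for a further 72 h (T72). Fixed cells were DAPI-stained and DNA content measured by automated imaging. T72 values were normalized to T0. GI50 is the concentration giving 50% growth inhibition between T0 and Ymax, obtained by curve fitting.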

5637 = experiment: Anticancer activity against human 5637 cells assessed as cell doubling measured for 72 hrs by DAPI staining based analysis; format: functional
MDA-MB-435 = experiment: Anticancer activity against human MDA-MB-435 cells assessed as cell doubling measured for 72 hrs by DAPI staining based analysis; format: functional
D283 Med = experiment: Anticancer activity against human D283 Med cells assessed as cell doubling measured for 72 hrs by DAPI staining based analysis; format: functional
BFTC-905 = experiment: Anticancer activity against human BFTC-905 cells assessed as cell growth inhibition measured after 72 hrs by DAPI staining based analysis; format: functional; procedure, shortened: as §1
HT-29 = experiment: Antitumor activity against human HT-29 cells in xenograft model assessed as difference between median time to endpoint time of treated versus control group at 62.5 mg/kg; format: functional
[2] = Anticancer activity against human A7 cells assessed as cell growth inhibition measured after 72 hrs by DAPI staining based analysis; format: functional; procedure, shortened: as §1
LS-1034 = experiment: Anticancer activity against human LS1034 cells assessed as cell growth inhibition measured after 72 hrs by DAPI staining based analysis; format: functional
A498 [3] = experiment: Anticancer activity against human A498 cells assessed as cell doubling measured for 72 hrs by DAPI staining based analysis; format: functional
OVCAR-5 = experiment: Anticancer activity against human OVCAR-5 cells assessed as cell doubling measured for 72 hrs by DAPI staining based analysis; format: functional
EKVX = experiment: Anticancer activity against human EKVX cells assessed as cell growth inhibition measured after 72 hrs by DAPI staining based analysis; format: functional
Procedure, shortened: (§2)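 Cells seeded, DAPI-stained DNA content of fixed cells read by imaging 24 h after seeding (T0), and again after a further 72 h exposure to a range of drug concentrations (T72). T72 values were normalized to T0. Curve fits gave the concentration producing 50% growth inhibition relative to T0 and Ymax (GI50).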

[4] = Anticancer activity against human NL-SCLC3 cells assessed as cell growth inhibition measured after 72 hrs by DAPI staining based analysis; format: functional
SK-OV-3 = experiment: Anticancer activity against human SK-OV-3 cells assessed as cell growth inhibition measured after 72 hrs by DAPI staining based analysis; format: functional
OVCAR-3 = experiment: Anticancer activity against human OVCAR-3 cells assessed as cell growth inhibition measured after 72 hrs by DAPI staining based analysis; format: functional
SK-NEP-1 = experiment: Anticancer activity against human SK-NEP-1 cells assessed as cell growth inhibition measured after 72 hrs by DAPI staining based analysis; format: functional
[5] = system: KATO III stomach cancer cell line; experiment: Anticancer activity against human KATO III stomach cancer cell line cells assessed as cell doubling measured for 72 hrs by DAPI staining based analysis; format: functional
A-431 = experiment: Anticancer activity against human A-431 cells assessed as cell growth inhibition measured after 72 hrs by DAPI staining based analysis; format: functional; procedure, shortened: as §1
Centromere protein E = Centromere protein E (Canis lupus familiaris, UniProt A0A8P0P634); experiment: Binding affinity to wild-type dog CENP-E assessed as inhibition constant
Sequence of Centromere protein E (A0A8P0P634 whole entry): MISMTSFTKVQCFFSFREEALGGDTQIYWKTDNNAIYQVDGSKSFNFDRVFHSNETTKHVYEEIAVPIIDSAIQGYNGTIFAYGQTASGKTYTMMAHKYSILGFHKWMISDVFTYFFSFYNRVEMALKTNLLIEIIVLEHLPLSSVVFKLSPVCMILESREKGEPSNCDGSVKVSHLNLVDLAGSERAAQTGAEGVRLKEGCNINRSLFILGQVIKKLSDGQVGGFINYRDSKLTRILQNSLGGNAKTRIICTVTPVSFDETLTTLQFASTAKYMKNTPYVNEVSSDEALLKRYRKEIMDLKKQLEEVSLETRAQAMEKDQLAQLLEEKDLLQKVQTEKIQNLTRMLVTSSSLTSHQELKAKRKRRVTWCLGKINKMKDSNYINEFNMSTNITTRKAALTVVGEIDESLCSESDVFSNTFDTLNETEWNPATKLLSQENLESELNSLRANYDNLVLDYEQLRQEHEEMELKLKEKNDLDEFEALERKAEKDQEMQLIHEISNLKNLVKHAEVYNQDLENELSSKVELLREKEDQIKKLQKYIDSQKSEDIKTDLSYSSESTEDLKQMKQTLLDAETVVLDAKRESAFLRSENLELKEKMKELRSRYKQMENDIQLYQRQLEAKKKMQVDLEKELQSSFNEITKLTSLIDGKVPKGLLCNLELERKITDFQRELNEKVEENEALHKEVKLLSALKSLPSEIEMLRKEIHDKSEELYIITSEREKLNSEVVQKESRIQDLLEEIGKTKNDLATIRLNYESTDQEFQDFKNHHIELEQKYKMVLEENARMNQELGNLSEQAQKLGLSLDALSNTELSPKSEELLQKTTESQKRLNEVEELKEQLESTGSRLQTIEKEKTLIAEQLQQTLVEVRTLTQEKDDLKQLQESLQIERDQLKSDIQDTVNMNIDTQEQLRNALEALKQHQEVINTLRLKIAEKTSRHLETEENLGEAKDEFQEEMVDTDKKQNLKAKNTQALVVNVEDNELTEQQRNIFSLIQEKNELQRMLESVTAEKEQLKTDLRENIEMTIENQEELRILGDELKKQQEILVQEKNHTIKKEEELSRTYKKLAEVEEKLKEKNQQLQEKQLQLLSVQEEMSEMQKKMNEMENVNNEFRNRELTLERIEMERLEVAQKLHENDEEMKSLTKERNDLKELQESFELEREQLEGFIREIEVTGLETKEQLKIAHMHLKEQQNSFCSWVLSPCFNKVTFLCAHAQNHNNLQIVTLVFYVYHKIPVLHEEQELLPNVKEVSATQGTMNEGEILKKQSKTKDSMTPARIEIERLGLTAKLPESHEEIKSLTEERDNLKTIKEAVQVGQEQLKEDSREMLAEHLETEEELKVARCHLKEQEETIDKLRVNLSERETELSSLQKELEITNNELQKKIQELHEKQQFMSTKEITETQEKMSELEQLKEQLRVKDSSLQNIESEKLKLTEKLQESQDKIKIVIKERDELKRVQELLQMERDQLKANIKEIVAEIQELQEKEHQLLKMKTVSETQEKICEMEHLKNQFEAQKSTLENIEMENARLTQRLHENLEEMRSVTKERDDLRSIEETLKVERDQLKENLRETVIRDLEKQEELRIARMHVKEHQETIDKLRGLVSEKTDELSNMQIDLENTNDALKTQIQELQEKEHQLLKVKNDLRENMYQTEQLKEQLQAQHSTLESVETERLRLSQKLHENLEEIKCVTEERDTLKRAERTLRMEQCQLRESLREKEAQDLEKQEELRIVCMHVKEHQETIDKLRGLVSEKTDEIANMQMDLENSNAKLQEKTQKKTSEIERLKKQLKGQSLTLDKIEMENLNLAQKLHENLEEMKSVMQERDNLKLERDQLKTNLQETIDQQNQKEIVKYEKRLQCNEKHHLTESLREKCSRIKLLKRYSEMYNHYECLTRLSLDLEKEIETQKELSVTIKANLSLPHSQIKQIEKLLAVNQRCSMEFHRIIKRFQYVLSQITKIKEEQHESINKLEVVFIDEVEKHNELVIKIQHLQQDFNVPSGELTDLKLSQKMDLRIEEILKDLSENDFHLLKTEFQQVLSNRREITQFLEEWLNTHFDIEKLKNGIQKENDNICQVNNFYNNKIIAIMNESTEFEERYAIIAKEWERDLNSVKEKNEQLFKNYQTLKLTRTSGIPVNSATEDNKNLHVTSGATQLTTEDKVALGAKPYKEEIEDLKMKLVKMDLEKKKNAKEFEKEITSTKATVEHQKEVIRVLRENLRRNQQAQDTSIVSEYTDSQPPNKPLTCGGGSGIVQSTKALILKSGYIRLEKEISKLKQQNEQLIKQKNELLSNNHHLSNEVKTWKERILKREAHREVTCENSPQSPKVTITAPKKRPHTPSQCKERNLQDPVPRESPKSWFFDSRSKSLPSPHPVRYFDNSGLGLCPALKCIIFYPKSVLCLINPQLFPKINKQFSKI

BeWo = experiment: Anticancer activity against human BeWo cells assessed as cell doubling measured for 72 hrs by DAPI staining based analysis; format: functional
SW 962 = experiment: Anticancer activity against human SW 962 cells assessed as cell doubling measured for 72 hrs by DAPI staining based analysis; format: functional
MC-CAR = experiment: Anticancer activity against human MC-CAR cells assessed as cell doubling measured for 72 hrs by DAPI staining based analysis; format: functional
HN5 = experiment: Anticancer activity against human HN5 cells assessed as cell growth inhibition measured after 72 hrs by DAPI staining based analysis; format: functional
[6] = Anticancer activity against human BC1 cells assessed as cell doubling measured for 72 hrs by DAPI staining based analysis; format: functional
SNU-449 = experiment: Anticancer activity against human SNU-449 cells assessed as cell doubling measured for 72 hrs by DAPI staining based analysis; format: functional
SW1783 = experiment: Anticancer activity against human SW1783 cells assessed as cell doubling measured for 72 hrs by DAPI staining based analysis; format: functional
SW-620 = experiment: Anticancer activity against human SW620 cells assessed as cell growth inhibition measured after 72 hrs by DAPI staining based analysis; format: functional
A549 = experiment: Antitumor activity against human A549 cells in xenograft model assessed as difference between median time to endpoint time of treated versus control group at 62.5 mg/kg; format: functional
MCF7 = experiment: Antitumor activity against human MCF7 cells in xenograft model assessed as tumor growth delay at 125 mg/kg relative to control; format: functional
Capan-2 = experiment: Anticancer activity against human Capan-2 cells assessed as cell growth inhibition measured after 72 hrs by DAPI staining based analysis; format: functional; procedure, shortened: as §2
CRO-AP2 = experiment: Anticancer activity against human CRO-AP2 cells assessed as cell doubling measured for 72 hrs by DAPI staining based analysis; format: functional
[7] = Anticancer activity against human NCI-H322T cells assessed as cell doubling measured for 72 hrs by DAPI staining based analysis; format: functional
[8] = Anticancer activity against human CML-T1 cells assessed as cell doubling measured for 72 hrs by DAPI staining based analysis; format: functional
SW1990 = experiment: Anticancer activity against human SW1990 cells assessed as cell growth inhibition measured after 72 hrs by DAPI staining based analysis; format: functional
MDA-MB-453 = experiment: Anticancer activity against human MDA-MB-453 cells assessed as cell growth inhibition measured after 72 hrs by DAPI staining based analysis; format: functional
[9] = Antitumor activity against human MV-522 cells in xenograft model assessed as tumor growth delay at 125 mg/kg relative to control; format: functional
OVCAR-4 = experiment: Anticancer activity against human OVCAR-4 cells assessed as cell doubling measured for 72 hrs by DAPI staining based analysis; format: functional
Hep 3B2 = experiment: Anticancer activity against human Hep3B cells assessed as cell doubling measured for 72 hrs by DAPI staining based analysis; format: functional
NCI-H2052 = experiment: Anticancer activity against human NCI-H2052 cells assessed as cell doubling measured for 72 hrs by DAPI staining based analysis; format: functional
SK-N-DZ = experiment: Anticancer activity against human SK-N-DZ cells assessed as cell growth inhibition measured after 72 hrs by DAPI staining based analysis; format: functional
NCI-H146 = experiment: Anticancer activity against human NCI-H146 cells assessed as cell doubling measured for 72 hrs by DAPI staining based analysis; format: functional
[10] = Anticancer activity against human NL-SCLC3 cells assessed as cell doubling measured for 72 hrs by DAPI staining based analysis; format: functional
TK-10 = experiment: Anticancer activity against human TK-10 cells assessed as cell growth inhibition measured after 72 hrs by DAPI staining based analysis; format: functional

GI50 (SK-OV-3): 26 nM
GI50 (OVCAR-3): 42 nM
GI50 (SK-NEP-1): 55 nM
GI50 (A-431): 21 nM
pKi (Centromere protein E): 8.80
GI50 (SW-620): 47 nM
GI50 (SW1990): 127 nM
GI50 (MDA-MB-453): 27 nM
GI50 (SK-N-DZ): 69 nM
Compound: CC(C)Oc1ccc(C(=O)N[C@H](CNC(=O)CN(C)C)Cc2ccc(-c3cn4cccc([C@H](C)O)c4n3)cc2)cc1Cl [GSK-923295A]
GI50 (A498 [1]): 81 nM
Activity 5637: 1.43
Activity (MDA-MB-435): 2.96
Activity (D283 Med): 1.27
GI50 (BFTC-905): 30 nM
Time (HT-29): 2.7 days
GI50 [2]: 40 nM
GI50 (LS-1034): 97 nM
Activity (A498 [3]): 1.11
Activity (OVCAR-5): 2.84
GI50 (EKVX): 28 nM
GI50 [4]: 31 nM
Activity [5]: 2.02
Activity (BeWo): 2.95
Activity (SW 962): 2.46
Activity (MC-CAR): 2.03
GI50 (HN5): 118 nM
Activity [6]: 3.65
Activity (SNU-449): 2.33
Activity (SW1783): 1.47
Time (A549): 3.7 days
Activity (MCF7): 58%
GI50 (Capan-2): 119 nM
Activity (CRO-AP2): 2.92
Activity [7]: 2.27
Activity [8]: 2.88
Activity [9]: 104%
Activity (OVCAR-4): 2.94
Activity (Hep 3B2): 2.37
Activity (NCI-H2052): 2.09
Activity (NCI-H146): 1.2
Activity [10]: 2.68
GI50 (TK-10): 49 nM
